# E coli WT exp: E. coli BW25113 growth inhibition, expanded screen. OD600 absorbance. growth inhibition, % at 100 µM. 0.15% of 98,000 active. AID 710;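 active = growth inhibition above about 50% at one test dose, limit read from the data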;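 note: growth measured after 20 h incubation at 37 °C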
# Fibroblast inh: blocks proliferation of human lung fibroblasts; viability, % at 10 µM; AID 719; LL 47 human lung fibroblast viability, ATP luminescence; stronger effect = lower value; 1.1% of 85,000 active;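 active = viability at or below 50% in the single dose screen; inactive = viability above 50%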;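 note: compound exposure lasted 72 h before the ATP readout; 100% = median luminescence of untreated cell-only wells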
#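 material = human LL 47 lung fibroblast cells | dosing = compounds added from tenfold dosing solution, 0.1% DMSO final | timing = overnight cell rest, 72 h compound treatment at 37 °C | measured by = CellTiter-Glo luminescence measuring cellular ATP | evaluation = % viability versus median cells-only luminescence | control set = cell-only wells, no compound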
# HUVEC inhibit: blocks proliferation of human endothelial cells; viability, % at 10 µM (by protocol); HUVEC proliferation, CellTiter-Glo luminescence, 72 h; stronger effect = lower value; 1.1% of 86,000 active;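 active = viability at or below 30%; inactive = viability above 30%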;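 note: 100% = median luminescence of DMSO-only cell control wells on each plate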
# H69AR inhibit: blocks growth of human H69AR lung tumor cells; H69AR lung tumor viability, ATP luminescence, 72 h; stronger effect = lower value; 6% of 85,000 active; AID 598; viability, % at 10 µM;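 active = viability at or below 40%; inactive = viability above 40%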;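 note: multidrug resistant small cell line overexpressing MRP-1 efflux transporter; 100% = mean luminescence of untreated control wells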
# tolC growth inh: blocks growth of E. coli BW25113 tolC mutant; OD615; growth inhibition, % at 10 µM (by protocol); 2.2% of 65,000 active; AID 573;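 active = growth inhibition at or above a cutoff equal to the mean over every tested compound plus 3 SD, cut at about 60% in these data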;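 note: growth measured after 20 h incubation at 37 °C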
#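 Assay system: tolC-deleted E. coli BW25113. Medium: kanamycin-containing LB broth (50 µg/mL). Dosing: 10 µM final, single dose. Timing: bacterial growth with compound for 20 h at 37 °C. Detection: A615 absorbance measurement. Read-out basis: growth inhibition in percent.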
# Jurkat viability: cytotoxic compounds reducing Jurkat cell viability; AID 463; Jurkat E6.1 viability, ATP luminescence, 48 h; 1.2% of 56,000 active; inhibition, % at 4 µM;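 active = inhibition above the mean inhibition of all tested compounds plus 3 SD, cut at about 28% in these data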
# An asterisk follows results filed as active; . = no result given. An excerpt weighted towards active compounds, which were near 6.4% of everything screened.
SMILES,E coli WT exp,Fibroblast inh,HUVEC inhibit,H69AR inhibit,tolC growth inh,Jurkat viability
COCCn1c(N)c(C(=O)NCc2cccs2)c2nc3ccccc3nc21,0.0,79.8,72.2,.,41.6,2.7
COC(=O)c1c(C)n(-c2ccccc2)c2ccc(O)cc12,3.0,91.8,41.7,18.7*,13.1,11.3
CC(=O)c1cc(-c2ccccc2)n(CC(=O)N2CCC(C)CC2)c1C,.,100.3,101.7,83.4,.,.
O=C(Nc1ccc2nc(-c3ccco3)[nH]c2c1)c1cccs1,-7.0,91.2,93.6,39.7*,18.5,6.8
CCOC(=O)c1cnc(-n2nc(C)cc2C)nc1Nc1ccccc1OC,-8.0,.,.,.,.,.
O=C(CN1CCN(Cc2ccccc2)CC1)c1ccc(Br)cc1,10.0,100.5,93.4,77.4,-16.8,3.6
CCOC(=O)N=S(N)(=O)c1ccccc1 (centres undefined),-3.0,97.3,100.6,62.3,-5.1,.
COc1ccc(-c2ncncc2-c2csc(C)n2)c(O)c1,3.0,86.1,94.8,108.7,7.9,.
COc1ccc(C2=C(C#N)C(=O)OC2)cc1,-4.0,.,.,.,.,.
Cc1ccc2nc(NC(=O)CN(C)S(=O)(=O)c3cccc4nsnc34)sc2c1,1.0,25.2*,28.5*,12.1*,-16.2,11.2
COc1ccccc1-c1cc(C(F)(F)F)nc(S(=O)(=O)CCCC(=O)N2CCCCC2C)n1 (centres undefined),8.0,.,.,.,40.0,58.1*
COc1ccc(CCNc2c(C)c(C)nc3ncnn23)cc1,-5.0,.,.,.,-10.5,92.2*
Oc1c(Cl)cc(Cl)c2c1NCCC2,21.0,87.7,67.9,4.4*,16.6,2.4
COc1ccc(-c2nnc3sc(-c4cccs4)nn23)cc1OC,-6.0,100.8,84.0,55.2,16.4,9.0
COc1cc2c(C(=O)NCCCN3CC(C)CC(C)C3)cn(CC(C)C)c(=O)c2cc1OC (centres undefined),-1.0,101.5,76.8,79.5,-2.4,.
COC(=O)C1Cc2c([nH]c3ccccc23)CN1 (centres undefined),6.0,93.2,97.3,107.8,-2.3,-1.8
COC(=O)c1oc2ccc(Br)cc2c1NC(=O)CN1CCN(C)CC1,.,92.1,85.5,87.6,1.8,-5.8
C=CCOc1ccc(C2OC34CCCCC3C(C#N)(C#N)C2(C#N)C(=N)O4)cc1 (centres undefined),-5.0,89.0,76.8,12.7*,.,.
Cc1cc(Nc2nc3ccccc3nc2Cl)n(-c2ccccc2C)n1,-22.0,91.7,108.7,16.9*,.,.
COc1ccc(-c2cc(C(F)(F)F)n3nc(C(=O)NCc4ccco4)c(Cl)c3n2)cc1,-15.0,70.8,52.8,36.8*,.,.
COC(=O)C1=C(O)/C(=C\c2ccc(CNC(=O)C(=O)Nc3ccc(C)c(C)c3)o2)N=C1C,-14.0,89.2,19.0*,39.9*,.,.
O=S1(=O)N=C(SCCO)c2ccccc21,-7.0,88.2,81.1,80.6,-11.0,4.2
COc1ccc(Cl)cc1C(=O)Nc1cc(=O)n(C)c(=O)n1C,.,108.2,97.3,85.3,-10.8,-19.0
O=c1c2ccccc2sn1-c1cc(S(=O)(=O)N2CCOCC2)ccc1N1CCCC1,0.0,55.4,73.1,1.0*,.,.
O=C(C(c1ccccc1)c1ccccc1)N1CCN(Cc2ccc(Br)cc2)CC1,-7.0,77.7,88.0,36.1*,.,.
SMILES,E coli WT exp,Fibroblast inh,HUVEC inhibit,H69AR inhibit,tolC growth inh,Jurkat viability
CC1CCCN(S(=O)(=O)c2ccc(NC(=O)c3cccc(-n4cnnn4)c3)cc2)C1 (centres undefined),-10.0,93.6,73.2,88.2,72.9*,3.9
COc1ccc(CNC(=O)C(c2ccc(C)o2)N(Cc2cccs2)C(=O)Cc2cccs2)cc1 (centres undefined),.,96.0,71.0,23.7*,.,.
C=CCNC(=O)C(C#N)c1nc2ccccc2nc1N1CCN(Cc2ccccc2)CC1 (centres undefined),-2.0,106.3,99.5,82.5,10.5,2.3
COc1ccccc1-c1nnc(NC(=O)c2ccc(S(=O)(=O)N(C)Cc3ccccc3)cc2)o1,-13.0,67.4,17.2*,22.0*,95.4*,11.8
CCC(C)NC(=O)c1c(N)n(/N=C/c2ccccn2)c2nc3ccccc3nc12 (centres undefined),-17.0,98.7,12.2*,11.3*,21.2,-1.4
COC(=O)c1ccccc1NC(=O)C1CC(=O)N(c2ccc(C)c(C)c2)C1 (centres undefined),2.0,101.7,95.5,32.0*,.,.
CC(=O)Nc1ccc(-c2nnc(SCC(=O)n3c4c(c5ccccc53)CCCC4)n2C)cc1,2.0,99.9,93.2,35.2*,12.3,11.8
Cn1c(CCN2CCCCC2)nc2cc(NS(=O)(=O)c3ccc(F)cc3)ccc21,-6.0,94.5,106.7,21.8*,-12.4,-4.4
CC(=S)/C=C1\Sc2ccccc2N1C,3.0,.,.,.,.,.
COC(=O)CN1C(=O)CC(C)(C)S(=O)c2ccccc21 (centres undefined),4.0,101.3,101.8,105.6,-11.2,-5.8
O=S(=O)(NC1CC1)c1ccc(S(=O)(=O)N2CCc3ccccc32)cc1,-14.0,96.9,109.2,83.7,-15.3,10.6
CCOC(=O)c1ccc(N=c2sc(C(=O)OC)cc(=O)n2CCCN2CCOCC2)cc1,-1.0,67.5,58.3,20.5*,0.5,6.6
CC(C)C(C(=O)NCc1ccco1)N(C(=O)CNS(=O)(=O)c1ccc(Cl)cc1)C1CCCC1 (centres undefined),2.0,81.9,80.8,88.1,72.7*,-6.8
COc1ccccc1NC(=O)N(Cc1cc2cc(OC)c(OC)cc2[nH]c1=O)CC1CCCO1 (centres undefined),-1.0,99.0,85.9,78.8,8.1,-7.0
Cc1cc(C)n2nc(SCc3nc4ccccc4[nH]3)nc2n1,-1.0,98.2,92.3,95.9,-2.2,-7.8
Oc1ccccc1-c1cc(-c2ccccc2)no1,-3.0,.,.,.,.,.
COc1ccc(CC(=O)NCc2cccs2)cc1,11.0,92.6,70.5,30.4*,5.8,13.8
Cc1cc(=O)[nH]c(-n2nc(C)cc2C)n1,57.0*,.,.,.,74.6*,4.9
Cn1cc(/C=N/n2cnc3scc(-c4ccccc4)c3c2=O)c2ccccc21,-12.0,50.6,38.4,28.3*,4.9,40.6*
Nc1c(S(=O)(=O)c2cccc(Cl)c2)c2nc3ccccc3nc2n1/N=C/c1ccc(O)c(O)c1,-9.0,13.7*,6.0*,1.3*,-16.5,5.9
N#Cc1ncc(C(F)(F)F)cc1Sc1ccc(N)cc1,5.0,93.8,89.1,36.1*,.,.
CC(NS(C)(=O)=O)C(c1cccs1)N1CCN(c2ccccc2F)CC1 (centres undefined),.,108.2,89.8,95.2,9.0,.
O=S(=O)(NCCSCc1ccc(Cl)cc1Cl)c1ccc2c(c1)OCCO2,-13.0,.,.,.,.,.
CC1CC(C)(C)Nc2ccc(OC(=O)c3ccco3)cc21 (centres undefined),6.0,1.7*,5.7*,1.1*,8.6,9.0
CN(c1ccccc1)S(=O)(=O)c1ccc(C(=O)Nc2nnc(-c3ccc(F)cc3)o2)cc1,-8.0,70.9,2.0*,34.1*,100.0*,-6.5
Cn1c(=O)c2c(nc(NCCCO)n2CCc2ccccc2)n(C)c1=O,4.0,103.0,105.1,87.5,-21.6,.
O=c1cc(N2CCC3(CC2)OCCO3)[nH]c(=O)n1C1CCCCC1,-6.0,93.7,99.4,68.9,-0.2,-1.3

# High-throughput results (PubChem)
